Test results published in ChEMBL document CHEMBL1154783, “Study of 1,4-dihydropyridine structural scaffold: discovery of novel sirtuin activators and inhibitors” (2009).
The source made the active and inactive calls. No cut-off for these calls is given here.

Assays:
[1] = target: T1, NAD-dependent protein deacetylase sirtuin-3, mitochondrial (Homo sapiens) (UniProt Q9NTG7); assay: Activation of human SIRT3 expressed in Escherichia coli after 1 hr by fluorescent biochemical assay
T1 sequence (whole entry): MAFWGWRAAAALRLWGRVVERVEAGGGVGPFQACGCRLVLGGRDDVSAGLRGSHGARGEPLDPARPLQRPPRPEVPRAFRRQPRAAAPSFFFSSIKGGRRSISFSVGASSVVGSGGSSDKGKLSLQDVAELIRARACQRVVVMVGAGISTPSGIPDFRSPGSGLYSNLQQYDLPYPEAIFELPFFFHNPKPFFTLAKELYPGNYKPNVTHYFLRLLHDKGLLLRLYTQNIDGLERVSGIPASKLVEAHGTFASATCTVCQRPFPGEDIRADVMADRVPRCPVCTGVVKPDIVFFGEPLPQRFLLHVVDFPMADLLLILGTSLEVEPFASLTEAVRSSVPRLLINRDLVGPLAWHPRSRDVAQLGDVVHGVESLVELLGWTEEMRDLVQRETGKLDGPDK
In short: (§1)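 Fluor de Lys two-step assay with human SIRT1 (full length, 747 aa), SIRT2 (389 aa) or SIRT3 catalytic fragment ([…]), all expressed in E. coli. Enzyme was set at 1 U/well for SIRT1 and 5 U/well for SIRT2/SIRT3. Developer was then added for 15 min at 37 °C. Read at ex 355/em 460 nm, triplicates, background-subtracted, with autofluorescence controls for activators.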

[2] = Inhibition of human MSC senescence assessed as appearance of senescence-associated beta-galactosidase positive cells at 50 uM after 48 hrs by optic microscopy relative to control; assay type: functional; set-up: scale not given: the % may be the effect or the level left
In short: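 Primary human MSC cultured 30 days (ninth passage), 3 × 10^5 cells/well, treated at 50 μM for 48 h. Cells fixed in 2% formaldehyde/0.2% glutaraldehyde, then stained overnight at 37 °C in pH 6 citrate/phosphate buffer with ferro/ferricyanide and 1 mg/mL X-Gal. Blue cells counted as % of total, with the control set as 100%.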

[3] = target: T2, NAD-dependent protein deacetylase sirtuin-2 (Homo sapiens) (UniProt Q8IXJ6); assay: Inhibition of human SIRT2 expressed in Escherichia coli at 50 uM after 1 hr by fluorescent biochemical assay; in short: as §1
T2 sequence (whole entry): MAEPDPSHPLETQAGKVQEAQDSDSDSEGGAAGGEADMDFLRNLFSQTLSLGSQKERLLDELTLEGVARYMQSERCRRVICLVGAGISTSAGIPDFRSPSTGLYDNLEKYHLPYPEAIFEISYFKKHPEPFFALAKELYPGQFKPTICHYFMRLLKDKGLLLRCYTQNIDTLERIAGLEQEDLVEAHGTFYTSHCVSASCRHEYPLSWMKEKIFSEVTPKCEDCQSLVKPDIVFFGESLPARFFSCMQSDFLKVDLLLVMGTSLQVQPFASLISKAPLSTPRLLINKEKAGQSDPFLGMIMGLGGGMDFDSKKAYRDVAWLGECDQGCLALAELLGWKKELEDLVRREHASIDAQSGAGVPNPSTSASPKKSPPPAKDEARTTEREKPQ

MCF7 [4] = assay: Cell cycle arrest in human MCF7 cells assessed as accumulation at G1/S phase at 50 uM after 30 hrs by FACS analysis; assay type: functional, cell-based
[5] = target: T3, NAD-dependent protein deacetylase sirtuin-1 (Homo sapiens) (UniProt Q96EB6); assay: Inhibition of human SIRT1 expressed in Escherichia coli at 50 uM after 1 hr by fluorescent biochemical assay; in short: as §1
T3 sequence (whole entry): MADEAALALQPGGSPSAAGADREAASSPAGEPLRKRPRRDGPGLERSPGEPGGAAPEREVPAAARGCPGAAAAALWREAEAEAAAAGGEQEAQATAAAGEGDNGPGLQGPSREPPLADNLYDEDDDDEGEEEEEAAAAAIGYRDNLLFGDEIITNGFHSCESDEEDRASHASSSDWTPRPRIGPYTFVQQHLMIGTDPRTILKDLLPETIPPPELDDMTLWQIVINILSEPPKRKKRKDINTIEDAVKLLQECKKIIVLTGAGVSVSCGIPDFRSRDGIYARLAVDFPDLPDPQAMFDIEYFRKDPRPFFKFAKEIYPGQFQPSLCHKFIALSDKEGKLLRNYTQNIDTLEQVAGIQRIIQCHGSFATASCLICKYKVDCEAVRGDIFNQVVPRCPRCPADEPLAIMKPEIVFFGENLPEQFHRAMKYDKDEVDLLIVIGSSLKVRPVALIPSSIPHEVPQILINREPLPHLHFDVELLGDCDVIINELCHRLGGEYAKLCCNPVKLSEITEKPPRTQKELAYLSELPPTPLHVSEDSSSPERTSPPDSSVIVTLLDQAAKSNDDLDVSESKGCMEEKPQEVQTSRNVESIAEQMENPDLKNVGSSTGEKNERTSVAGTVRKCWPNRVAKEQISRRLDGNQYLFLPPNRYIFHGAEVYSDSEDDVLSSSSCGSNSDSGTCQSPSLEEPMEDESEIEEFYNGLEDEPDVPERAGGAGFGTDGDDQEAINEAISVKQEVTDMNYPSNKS

U-937 [6] = assay: Cell cycle arrest in human U937 cells assessed as accumulation at G1/S phase at 50 uM after 30 hrs by FACS analysis; assay type: functional, cell-based
In short: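 U937 cells given 50 μM for 30 h. 2.5 × 10^5 cells lysed in hypotonic buffer (0.1% Triton X-100, 0.1% sodium citrate, 50 μg/mL PI, RNase A) for 30 min in the dark, then DNA content measured by flow cytometry. Done in triplicate.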

[7] = target: T2, NAD-dependent protein deacetylase sirtuin-2 (Homo sapiens); assay: Activation of human SIRT2 expressed in Escherichia coli at 1 to 50 uM after 1 hr by fluorescent biochemical assay; in short: as §1
[8] = target: T3, NAD-dependent protein deacetylase sirtuin-1 (Homo sapiens); assay: Activation of human SIRT1 expressed in Escherichia coli after 1 hr by fluorescent biochemical assay; in short: as §1
U937 (Homo sapiens) = assay: Induction of granulocyte differentiation in human U937 cells assessed as increase in phycoerythrine-conjugated CD11c expression at 50 uM after 30 hrs by propidium iodide staining-based FACS analysis
MCF7 [9] = assay: Induction of apoptosis in human MCF7 cells assessed as caspase 3/7 activity at 50 uM after 30 hrs by FACS analysis; assay type: functional, cell-based
[10] = target: T1, NAD-dependent protein deacetylase sirtuin-3, mitochondrial (Homo sapiens); assay: Inhibition of human SIRT3 expressed in Escherichia coli at 50 uM after 1 hr by fluorescent biochemical assay; in short: as §1
C2C12 [11] = assay: Increase in mitochondrial function in mouse C2C12 cells assessed as enhancement of mitochondrial density at 50 uM after 16 hrs by green FM dye straining-based fluorescence assay; assay type: functional, cell-based
In short: (§2)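 C2C12 myoblasts (3000 cells/well) treated for 16 h (overnight), with DMSO as control. Cells then stained with MitoTracker Green FM (200 nM) and fluorescence intensity read after subtracting background from unstained wells.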

[12] = target: T2, NAD-dependent protein deacetylase sirtuin-2 (Homo sapiens); assay: Activation of human SIRT2 expressed in Escherichia coli after 1 hr by fluorescent biochemical assay; in short: as §1
C2C12 [13] = assay: Increase in mitochondrial function in mouse C2C12 cells assessed as enhancement of mitochondrial density at 10 to 50 uM after 16 hrs by green FM dye straining-based fluorescence assay; assay type: functional, cell-based; in short: as §2
C2C12 [14] = assay: Stimulation of transcriptional activity of mTFA promoter in mouse C2C12 cells after 16 hrs by luciferase reporter gene assay; assay type: functional, cell-based
In short: (§3)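 C2C12 myoblasts in DMEM with 10% heat-inactivated FCS were reverse-transfected (Lipofectamine) with a luciferase reporter carrying either the wild-type mTFA promoter or a mutant lacking the NRF1 site. Cells plated at 3000/well and treated for 16 h (overnight). Luciferase activity compared with DMSO-treated cells by Student's t-test.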

[15] = target: T4, Peroxisome proliferator-activated receptor gamma coactivator 1-alpha (Homo sapiens) (UniProt Q9UBK2); assay: Stimulation of PGC1-alpha-mediated transcriptional activity of mTFA promoter in mouse C2C12 cells expressing NRF1 site after 16 hrs by luciferase reporter gene assay; assay type: cell-based; in short: as §3
T4 sequence (whole entry): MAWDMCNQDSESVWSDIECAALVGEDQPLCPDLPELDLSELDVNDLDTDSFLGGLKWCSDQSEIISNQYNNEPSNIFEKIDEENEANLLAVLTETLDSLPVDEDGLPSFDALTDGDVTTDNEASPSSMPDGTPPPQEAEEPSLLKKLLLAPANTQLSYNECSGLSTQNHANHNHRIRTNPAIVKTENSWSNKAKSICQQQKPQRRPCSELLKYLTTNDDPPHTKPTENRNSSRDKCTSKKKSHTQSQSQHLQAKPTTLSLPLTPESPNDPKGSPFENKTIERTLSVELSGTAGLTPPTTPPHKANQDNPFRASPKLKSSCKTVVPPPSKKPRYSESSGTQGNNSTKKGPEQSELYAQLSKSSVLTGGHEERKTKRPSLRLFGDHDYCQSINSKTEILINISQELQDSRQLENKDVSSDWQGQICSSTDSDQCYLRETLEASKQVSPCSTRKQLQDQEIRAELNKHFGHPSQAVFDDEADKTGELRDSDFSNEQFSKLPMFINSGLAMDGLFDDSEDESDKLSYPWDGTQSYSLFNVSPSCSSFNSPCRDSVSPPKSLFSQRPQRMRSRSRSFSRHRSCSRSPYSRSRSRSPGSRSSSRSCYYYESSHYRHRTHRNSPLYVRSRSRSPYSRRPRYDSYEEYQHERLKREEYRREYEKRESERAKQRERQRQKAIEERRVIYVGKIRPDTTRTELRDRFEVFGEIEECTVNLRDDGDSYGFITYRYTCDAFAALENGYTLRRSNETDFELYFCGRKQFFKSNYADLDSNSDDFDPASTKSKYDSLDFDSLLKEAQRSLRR

U-937 [16] = assay: Induction of apoptosis in human U937 cells assessed as caspase 3/7 activity at 50 uM after 30 hrs by FACS analysis; assay type: functional
In short: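 U937 cells given 50 μM for 30 h. Apoptosis measured as caspase 3-7 activity by FACS.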

U-937 [17] = assay: Induction of granulocyte differentiation in human U937 cells assessed as increase in phycoerythrine-conjugated CD11c expression at 50 uM after 30 hrs by propidium iodide staining-based FACS analysis; assay type: functional
In short: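 U937 cells given 50 μM for 30 h, then stained with CD11c-PE (or PE-mouse IgG1 control) for 30 min at 4 °C in the dark. Cells were resuspended in PBS with PI (0.25 μg/mL) and analyzed by FACS, with PI-positive cells excluded. Readout: CD11c+/PI− cells.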

MCF7 [18] = assay: Induction of granulocyte differentiation in human MCF7 cells assessed as increase in phycoerythrine-conjugated CD11c expression at 50 uM after 30 hrs by propidium iodide staining-based FACS analysis; assay type: functional, cell-based

Row | Structure (SMILES) | EC150 [1] | Activity [2] | inhibition [3] | Activity (MCF7 [4]) | inhibition [5] | Activity (U-937 [6]) | Activity [8] | Activity (U937 (Homo sapiens)) | Activity (MCF7 [9]) | Activity [10] | Activity (U-937 [16]) | further results
1 | NC(=O)C1=CN(Cc2ccccc2)C=C(C(N)=O)C1c1ccccc1 | > 50 µM | 65% | inactive | inactive | inactive | Active | Dose-dependent effect | inactive | inactive | inactive | – | Activity [7]: inactive
2 | Oc1ccc(/C=C/c2cc(O)cc(O)c2)cc1 [RESVERATROL] | – | 50% | – | – | – | – | – | – | – | – | – | Activity (C2C12 [11]): Active
3 | O=C(O)C1=CN(Cc2ccccc2)C=C(C(=O)O)C1c1ccccc1 | 50 µM | 70% | inactive | inactive | inactive | Active | Dose-dependent effect | inactive | inactive | inactive | – | EC150 [8]: 1 µM; EC150 [12]: 15 µM
4 | O=C(O)C1=CN(c2ccccc2)C=C(C(=O)O)C1c1ccccc1 | – | – | – | – | 86.6% | – | – | – | – | – | – | –
5 | CCOC(=O)C1=CN(Cc2ccccc2)C=C(C(=O)OCC)C1c1ccccc1 | 50 µM | – | inactive | inactive | inactive | Active | Dose-dependent effect | inactive | inactive | inactive | – | Activity (C2C12 [13]): Active; Activity (C2C12 [14]): inactive; EC150 [8]: 1 µM; Activity [15]: Dose-dependent effect; EC150 [12]: 25 µM
6 | CCOC(=O)C1=CN(CCc2ccccc2)C=C(C(=O)OCC)C1c1ccccc1 | – | – | 49.6% | inactive | 76.6% | – | – | – | inactive | – | 3% | Activity (U-937 [17]): 12.3%; Activity (MCF7 [18]): inactive
7 | CCOC(=O)C1=CN(c2ccccc2)C=C(C(=O)OCC)C1c1ccccc1 | – | – | 51.3% | inactive | 63.6% | – | – | inactive | inactive | – | 3% | –
8 | NC(=O)C1=CN(c2ccccc2)C=C(C(N)=O)C1c1ccccc1 | – | – | – | – | 89.1% | – | – | – | – | – | – | –
9 | CCOC(=O)C1=CN(C2CC2)C=C(C(=O)OCC)C1c1ccccc1 | – | – | 53.7% | inactive | – | – | – | inactive | inactive | – | 3% | –
